Bioassay records (PubChem BioAssay)
This is a sample that favours compounds with a hit; in the whole collection about 5.5% have one here.
Cl transport mod = modulates chloride dependent transport by human KCC2 | Q9H2X9 | KCC2 cells, thallium flux FluoZin-2 fluorescence | B-score of Tl+ flux slope (higher = more flux/activation; lower = inhibition) at 10 µM | actives 2.2% (n = 190,000);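 active = thallium flux slope and its plate-corrected score both differing from the plate sample mean at a set confidence after two filtering rounds, in either direction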;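 also: slope of fluorescence scaled to starting intensity during 10 to 20 s after thallium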
Target sequence (Q9H2X9 whole entry, looked up): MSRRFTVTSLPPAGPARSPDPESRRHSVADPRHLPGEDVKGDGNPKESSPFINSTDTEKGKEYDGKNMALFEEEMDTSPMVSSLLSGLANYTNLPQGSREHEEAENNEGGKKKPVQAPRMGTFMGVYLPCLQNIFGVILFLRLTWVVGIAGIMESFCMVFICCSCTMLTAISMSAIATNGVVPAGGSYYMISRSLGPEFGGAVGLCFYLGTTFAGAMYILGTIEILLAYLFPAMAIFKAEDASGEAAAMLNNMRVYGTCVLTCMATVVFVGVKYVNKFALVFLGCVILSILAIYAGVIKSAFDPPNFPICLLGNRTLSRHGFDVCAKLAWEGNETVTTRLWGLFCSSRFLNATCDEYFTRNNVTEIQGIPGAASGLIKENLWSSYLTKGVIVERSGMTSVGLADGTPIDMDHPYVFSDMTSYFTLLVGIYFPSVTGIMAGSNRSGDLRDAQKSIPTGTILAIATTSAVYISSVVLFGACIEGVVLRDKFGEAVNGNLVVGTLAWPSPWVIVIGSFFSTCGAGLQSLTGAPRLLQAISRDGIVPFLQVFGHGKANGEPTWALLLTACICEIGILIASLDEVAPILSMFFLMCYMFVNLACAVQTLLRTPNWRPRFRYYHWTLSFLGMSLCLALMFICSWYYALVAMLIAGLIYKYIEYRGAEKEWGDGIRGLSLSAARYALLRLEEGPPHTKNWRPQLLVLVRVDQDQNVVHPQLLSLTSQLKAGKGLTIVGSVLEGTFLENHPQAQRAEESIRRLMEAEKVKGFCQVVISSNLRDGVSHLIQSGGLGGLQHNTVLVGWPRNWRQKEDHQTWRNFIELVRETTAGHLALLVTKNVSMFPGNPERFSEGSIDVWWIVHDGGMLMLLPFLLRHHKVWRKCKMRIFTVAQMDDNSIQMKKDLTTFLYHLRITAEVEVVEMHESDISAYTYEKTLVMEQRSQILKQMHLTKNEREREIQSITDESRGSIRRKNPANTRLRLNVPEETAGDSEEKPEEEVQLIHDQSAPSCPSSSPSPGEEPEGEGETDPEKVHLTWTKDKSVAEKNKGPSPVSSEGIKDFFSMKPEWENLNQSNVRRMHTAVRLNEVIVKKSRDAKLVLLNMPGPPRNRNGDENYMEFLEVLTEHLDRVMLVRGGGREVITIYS
STAT3 activator = increases IL-6 driven STAT3 reporter signal; U3A cells, IL-6 STAT3-luciferase reporter, luminescence; 100% = signal with IL-6 EC80 alone; activation (% of control), % at 5.6 µM; actives 0.91% (n = 190,000); AID 871;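 active = activation above the screen-wide mean of compound activation plus 3 SD, cut at about 130% in these data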;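 also: 0% = background luminescence of wells with medium and substrate only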
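Material: STAT3-luciferase reporter U3A cells; Probe or stimulus: IL-6 (33 ng/mL); Incubation: compound pre-incubation 1 h before IL-6, then 6 h stimulation at 37 °C; Technique: luminescence from STAT3-driven luciferase reporter; Evaluation: % activation versus median of IL-6-stimulated wells; Controls: IL-6-only high control.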
STAT1 activator = increases IFN-gamma driven STAT1 reporter signal; actives 2.6% (n = 200,000); activation (% of control), % at 5.5 µM; NIH 3T3 STAT1-luciferase reporter, luminescence; 100% = IFN-gamma alone, no compound; AID 932;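 active = activation above the screen-wide mean activation plus 3 SD, cut at about 130% in these data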;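 also: raw ratio to IFN-gamma control signal so 100% means no change and 0% no light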
HSV augment = increases HSV replication in cells; HSV replication augmentation in cells, fold increase; AID 1956; actives 0.005% (n = 220,000); maximum fold increase; in the data active = maximum fold increase above about 1.5; inconclusive = no clear call, values can overlap the other calls; tested in PC3 cells
STAT1 blocker = inhibitors of IFN-gamma induced STAT1 signaling | NIH 3T3 STAT1-luciferase reporter, luminescence | inhibition, % at 5.5 µM | actives 0.35% (n = 200,000) | AID 920;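 active = inhibition above a set limit, the mean inhibition across all tested compounds plus 3 SD, cut at about 34% in these data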;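 also: 0% = IFN-gamma with DMSO and 100% = IFN-gamma with 300 µM nifuroxazide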
STAT3 inh = reduces IL-6 driven STAT3 reporter signal; U3A cells, IL-6 STAT3-luciferase reporter, luminescence; host cell line lacks STAT1; inhibition, % at 5.5 µM; actives 0.89% (n = 190,000);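 active = inhibition above the mean inhibition across all screened compounds plus 3 SD, cut at about 44% in these data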;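 also: 0% = DMSO only wells and 100% = 100 µM nifuroxazide control wells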
KCC2 sec1 = confirmation of human KCC2 transport modulators; shares compounds with Cl transport mod; HEK293-KCC2, thallium flux, FluoZin2 fluorescence; stronger effect = higher value; normalised thallium flux (F/F0 slope) at 10 µM; actives 15% (n = 3,700);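 active = thallium flux slope above the same plate's solvent-only control mean plus 3 SD; inconclusive = the two replicate wells disagree; inactive = no significant difference from solvent-only control wells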
KCC2 bumet counter = bumetanide-insensitive thallium flux in KCC2 cells with ouabain, counter-screen; shares compounds with Cl transport mod; HEK293-KCC2 + bumetanide/ouabain, thallium flux FluoZin2; stronger effect = higher value; normalized thallium flux at 10 µM; actives 49% (n = 3,700);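 active = thallium entry rate above the same plate's blocked-transporter control wells by more than 3 SD; inconclusive = the two repeat wells disagree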;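 also: raw slope of fluorescence over initial fluorescence between 10 and 20 s after thallium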
KCC2 secondary2 = KCC2 (human) modulation, second secondary assay. AID 1715. HEK293-KCC2, thallium flux FluoZin2 fluorescence; actives lie on both sides; F/F0 rise rate, 10–20 s post-thallium. normalized thallium flux at 10 µM. shares compounds with Cl transport mod. actives 23% (n = 3,700);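 active = thallium flux slope more than 3 SD above or below the plate's solvent-only control mean, mostly below; inconclusive = the two repeat wells disagreed; inactive = no significant shift from solvent-only controls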;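 also: raw slope with 0.1% DMSO as baseline and bumetanide as block control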
HEK counter1 = parental HEK flux effect, counter-screen. AID 1716. actives 46% (n = 3,700). thallium flux rate (normalised fluorescence) at 10 µM. HEK293 parental cells, thallium flux FluoZin2, ouabain; baseline-ratio fluorescence slope, 10–20 s after thallium. shares compounds with Cl transport mod;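 active = thallium flux rate significantly above the same plate's solvent-only control wells, beyond their mean plus 3 SD; inconclusive = the two replicate wells gave conflicting results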
KCC2 ouabain = modulates human KCC2 on retest with ouabain; shares compounds with Cl transport mod; HEK293-KCC2, thallium flux FluoZin2 fluorescence; bidirectional: low = inhibitor, high = activator; raw Tl+ flux slope (below DMSO = inhibition, above = activation) at 10 µM; actives 48% (n = 3,700); AID 1717;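 active = thallium flux slope beyond 3 SD from same-plate DMSO control mean in most replicates, usually higher, sometimes lower; inconclusive = repeat tests gave conflicting results; inactive = no significant difference from controls in most replicates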;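 also: slope of initial-normalized fluorescence between seconds 10 and 20 after thallium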
HEK counter2 = counter-screen for KCC2 modulators: effect in parental HEK293 cells; shares compounds with Cl transport mod; thallium flux FluoZin-2 fluorescence slope; thallium flux slope at 10 µM; actives 33% (n = 3,700); AID 1718;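 active = thallium flux slope above the same plate's solvent-control mean plus 3 SD in both duplicate wells; inconclusive = duplicate wells that disagreed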;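 also: run without ouabain in cells lacking the KCC2 cotransporter; slope of fluorescence scaled to its starting value between 10 and 20 s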
* marks the source's active call; other numbers are inactive results; i = inactive; ? = inconclusive; nt = no result shown.

SMILES	Cl transport mod	STAT3 activator	STAT1 activator	HSV augment	STAT1 blocker	STAT3 inh	KCC2 sec1	KCC2 bumet counter	KCC2 secondary2	HEK counter1	KCC2 ouabain	HEK counter2
O=C(NCCNC(=O)c1ccc([N+](=O)[O-])cc1)c1ccncc1	-1.1	100	103	i	-5	2	nt	nt	nt	nt	nt	nt
CNC(=S)N(Cc1ccc2c(c1)OCO2)C1CC(=O)N(c2ccccc2)C1=O (centres undefined)	0.79	96	93	i	8	6	nt	nt	nt	nt	nt	nt
CC(=O)n1cc([C@H]2C=C(C(=O)NCc3ccccc3)O[C@@H](OCCCCO)C2)c2ccccc21	-1.5	nt	99	i	2	nt	nt	nt	nt	nt	nt	nt
c1ccc2c(CCNc3ncnc4nc[nH]c34)cccc2c1	-3.2*	73	102	i	-1	35	0.0085	0.0041	0.035	0.0076	0.017*	0.011
O=[N+]([O-])c1nn(-c2ccc3c(c2)OCCO3)n(O)c1=NCCCO	0.44	103	117	i	-19	-2	nt	nt	nt	nt	nt	nt
COc1ccc(CNC(=S)NCc2ccc(OC)cc2)cc1	-0.13	96	98	i	2	7	nt	nt	nt	nt	nt	nt
COCCNC(=S)NC(=O)c1ccc(C(C)(C)C)cc1	8.4*	98	126	i	-30	7	0.0097	0.025*	0.03	?	0.019	0.011
Cc1cc(Cl)ccc1OCC(=O)NNC(=O)c1cnccn1	9.5*	93	98	i	2	18	0.006	0.015*	0.031	0.015*	?	0.013*
O=C(O)CCCn1cc(NC(=O)c2ccc(Br)o2)cn1	0.38	91	96	i	2	16	nt	nt	nt	nt	nt	nt
CN(C(=S)NC(=O)c1ccc(Br)o1)c1ccccc1	7.7*	104	102	nt	-2	0	0.0065	0.02*	0.04*	0.02*	0.031*	0.023*
Cc1oc(-c2nc3ccccc3n2C)cc1C(=O)c1ccccc1	-2.9*	42	64	i	39*	73*	0.0063	0.0051	0.032	0.0036	0.014*	0.011
O/N=C\c1cccn1-c1nccs1	-0.82	98	96	i	5	3	nt	nt	nt	nt	nt	nt
C(=N\N(c1ccccc1)c1ccccc1)/c1ccc2c(c1)OCO2	-0.45	108	106	i	-6	-5	nt	nt	nt	nt	nt	nt
CCC1=NN2C(=N)/C(=C\c3cccn3-c3cccc(Cl)c3)C(=O)N=C2S1	8.8*	98	87	i	16	7	0.017	0.05*	?	0.021*	0.026*	0.021*
CN1c2ccccc2Oc2nnc(N3CCN(Cc4ccccc4)CC3)cc21	-4*	98	111	i	-13	8	0.0053	?	0.021*	0.0065	?	0.011
COc1ccc(C)cc1S(=O)(=O)N1CCOCC1	0.98	95	105	i	-7	8	nt	nt	nt	nt	nt	nt
CC(C)CC(OC(=O)c1nsc(Cl)c1Cl)C(=O)NCc1cccs1 (centres undefined)	-3.7*	104	100	i	0	-4	0.0061	0.0042	0.028	0.007	0.018	0.0097
O=C(Nc1ccccc1N1CCCCC1)c1ncoc1-c1ccc(F)cc1	2.1*	84	98	i	3	24	0.0086	0.0055	0.03	0.008	0.018	0.011
O=CN1CCN(C(=O)CN2C(=O)c3ccccc3C2=O)CC1	6.3*	105	90	nt	10	1	0.0059	?	0.027	0.0081	0.018	0.01
NNC(=O)c1oc2ccccc2c1-n1cccc1	-0.22	101	87	i	14	2	nt	nt	nt	nt	nt	nt
COc1cccc(N2CCN(S(=O)(=O)c3cccc4nsnc34)CC2)c1	1.1	95	100	i	-1	7	nt	nt	nt	nt	nt	nt
CC(C)(C)SCCNC(=O)/C=C/c1cccc([N+](=O)[O-])c1	3.7*	104	111	i	-12	-5	0.0093	0.0063	0.033	0.0047	0.02	0.011
CCCCC1=CC2=C(c3ccco3)C(=O)C(C)(OC(=O)c3ccc(OC)cc3)C(=O)C2=CN1C1CCCC1 (centres undefined)	nt	nt	nt	i	nt	nt	nt	nt	nt	nt	nt	nt
O=C(CCCCCNC(=O)c1ccccc1Cl)N/N=C/c1ccco1	0.17	100	102	i	-3	6	nt	nt	nt	nt	nt	nt
Cc1ccc(NC(=O)COC(=O)/C=C/c2ccccc2)cc1S(=O)(=O)N1CCOCC1	-4.1*	102	96	i	4	0	?	0.0044	0.021*	?	0.012*	0.0091
SMILES	Cl transport mod	STAT3 activator	STAT1 activator	HSV augment	STAT1 blocker	STAT3 inh	KCC2 sec1	KCC2 bumet counter	KCC2 secondary2	HEK counter1	KCC2 ouabain	HEK counter2
COc1cccc(-c2csc(N3CCN(CC(=O)NNC(=O)c4ccco4)CC3)n2)c1	0.84	96	96	i	4	11	nt	nt	nt	nt	nt	nt
O=C(Nc1cccnc1)c1ccc(COc2ccccc2Cl)o1	-8.1*	116	98	i	2	-13	0.0061	?	0.022*	0.0077	?	0.011
COc1ccc(Nc2nc(N3CCCC3)nc(N3CCCC3)n2)c(OC)c1	-2.4*	107	109	i	-10	-4	?	0.0066	0.034	0.0082	0.023	0.011
Cc1ccc(NC(=O)c2cc(-c3ccccc3)nn2-c2ccccc2)cc1	0.27	105	105	i	-5	-8	nt	nt	nt	nt	nt	nt
COc1ccc(-c2c(C(F)(F)F)nn(C)c2NC(C)=O)cc1	0.45	nt	nt	i	nt	nt	nt	nt	nt	nt	nt	nt
Cc1ccc(C(=O)N(c2ccccc2)C2CC(C)N(C(=O)c3ccco3)c3ccccc32)cc1 (centres undefined)	nt	95	100	i	9	6	nt	nt	nt	nt	nt	nt
CCOC(=O)c1cc(-c2ccccc2)n(CC(=O)O)c1C	0.52	104	104	i	-6	0	nt	nt	nt	nt	nt	nt
O=C(Oc1ccc2ccccc2c1Cl)N1CCCC1	nt	114	144*	i	-48	-11	0.0062	0.0053	0.029	0.0063	0.015*	0.0094
